The source of these data is ChEMBL document CHEMBL1157745, “Structure-based discovery of A2A adenosine receptor ligands” (J Med Chem, 2010).

Activity calls are given as the source filed them. The calls are words filed in the database; no cut-off is given here.

As usually defined, the Ki is a measure of affinity in units of concentration, obtained from inhibition or displacement.

Data set [1] has as its target Cruzipain (Trypanosoma cruzi) (UniProt P25779). As to the kind of experiment: Inhibition of Trypanosoma cruzi cruzain at 10 uM preincubated for 5 mins before substrate addition by spectrophotometry. The settings on record: in the assay text read “spectrofluorimetry” for “spectrophotometry”. The essentials: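 Enzyme (0.8 nM) preincubated with compound 5 min in 100 mM sodium acetate pH 5.5, 5 mM DTT, with and without 0.1% Triton X-100; started with Z-FR-AMC (2.5 μM final, enzyme 0.4 nM final), 0.5% DMSO; fluorescence ex 355/em 460 nm over 5 min; duplicates, DMSO controls.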

In data set [2] the target is T1, Adenosine receptor A1 (Homo sapiens) (UniProt P30542).
T1 sequence (whole entry): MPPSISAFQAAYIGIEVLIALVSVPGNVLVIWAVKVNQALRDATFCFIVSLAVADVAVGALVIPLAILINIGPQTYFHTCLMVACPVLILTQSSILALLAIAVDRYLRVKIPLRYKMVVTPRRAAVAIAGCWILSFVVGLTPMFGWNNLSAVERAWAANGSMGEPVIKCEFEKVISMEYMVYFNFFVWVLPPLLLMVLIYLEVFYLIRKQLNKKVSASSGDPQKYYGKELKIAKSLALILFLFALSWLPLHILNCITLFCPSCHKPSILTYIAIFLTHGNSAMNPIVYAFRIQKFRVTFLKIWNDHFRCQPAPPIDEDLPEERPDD
As to the kind of experiment: Displacement of [3H]R-PIA from human recombinant adenosine A1 receptor expressed in CHO cells at 20 uM after 60 mins by scintillation counting. Type of data set: cell-based. On the technique in general: In a radioligand displacement assay an active substance lowers the binding of a labelled ligand.

The next data set has as its target Adenosine receptor A2a (Homo sapiens, UniProt P29274). Description: Displacement of [3H]CGS21680 from human recombinant adenosine A2A receptor expressed in HEK293 cells after 60 mins by scintillation counting. Type of data set: cell-based.
A short description of data set [3]: Colloidal aggregation at 10 uM by dynamic light scattering assay. Type of data set: physicochemical. The essentials: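 Compounds diluted from concentrated DMSO stocks into filtered 50 mM KPi, pH 7.0; particle formation checked by dynamic light scattering with 826.6 nm laser at 100% power, detector angle 90°.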
Data set [4] concerns the target T2, Adenosine receptor A3 (Homo sapiens) (UniProt P0DMS8).
T2 sequence (whole entry): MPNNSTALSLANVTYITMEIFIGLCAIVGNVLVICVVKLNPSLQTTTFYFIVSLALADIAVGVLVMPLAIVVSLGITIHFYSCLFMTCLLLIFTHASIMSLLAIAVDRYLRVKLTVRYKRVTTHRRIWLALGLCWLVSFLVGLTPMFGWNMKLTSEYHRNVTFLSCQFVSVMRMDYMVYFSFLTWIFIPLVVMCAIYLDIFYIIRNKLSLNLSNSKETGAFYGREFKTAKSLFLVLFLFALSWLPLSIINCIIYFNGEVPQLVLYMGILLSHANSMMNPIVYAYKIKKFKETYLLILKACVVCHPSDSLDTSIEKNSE
Description: Displacement of [125I]I-AB-MECA from human recombinant adenosine A3 receptor expressed in CHO cells at 20 uM after 60 mins by gamma counting.

The nature of data set [5]: Inhibition of beta-lactamase AmpC preincubated for 5 mins before substrate addition by spectrophotometry. The method, boiled down: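 In 50 mM potassium phosphate pH 7.0, 1 nM enzyme incubated 5 min with compound at 10 μM (0.1% DMSO); CENTA added to 92 μM final; absorbance at 405 nm followed for 5 min; duplicates with DMSO controls.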
The species entered for data set [6] is Homo sapiens. Description: Selectivity ratio of Ki for human recombinant adenosine A1 receptor to KI for human recombinant adenosine A2A receptor.
The species named for data set [7] is Homo sapiens. Description: Selectivity ratio of Ki for human recombinant adenosine A3 receptor to KI for human recombinant adenosine A2A receptor.

Chain of Cruzipain (Trypanosoma cruzi) (P25779 123-467 limits assumed): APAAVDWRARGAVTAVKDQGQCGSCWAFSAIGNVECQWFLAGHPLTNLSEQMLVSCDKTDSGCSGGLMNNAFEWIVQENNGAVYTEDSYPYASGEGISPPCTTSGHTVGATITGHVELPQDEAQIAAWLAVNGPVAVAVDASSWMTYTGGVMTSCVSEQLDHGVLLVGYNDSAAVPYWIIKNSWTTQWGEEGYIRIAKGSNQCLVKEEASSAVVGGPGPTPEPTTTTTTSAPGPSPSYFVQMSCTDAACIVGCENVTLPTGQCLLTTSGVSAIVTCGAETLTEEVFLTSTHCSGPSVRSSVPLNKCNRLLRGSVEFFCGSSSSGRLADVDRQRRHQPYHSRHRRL
Chain of Adenosine receptor A2a (P29274 whole entry): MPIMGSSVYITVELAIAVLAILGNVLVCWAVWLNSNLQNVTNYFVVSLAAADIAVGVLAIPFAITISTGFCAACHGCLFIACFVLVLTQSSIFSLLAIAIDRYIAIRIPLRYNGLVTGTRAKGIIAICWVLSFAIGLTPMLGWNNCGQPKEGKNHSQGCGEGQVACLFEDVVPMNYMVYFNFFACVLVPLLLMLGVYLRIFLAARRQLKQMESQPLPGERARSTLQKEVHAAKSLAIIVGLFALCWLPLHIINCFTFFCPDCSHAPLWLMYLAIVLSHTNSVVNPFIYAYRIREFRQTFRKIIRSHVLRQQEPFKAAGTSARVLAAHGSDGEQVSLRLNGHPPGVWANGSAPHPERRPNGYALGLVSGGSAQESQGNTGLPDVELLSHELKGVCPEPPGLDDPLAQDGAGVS

Take `Cc1ccc2nc(Nc3nc(C)cc(C)n3)[nH]c2c1`: the outcome in data set [1] was inactive. Besides, the Activity in data set [2] is 12%; in data set [3] it was “Not Active”; in data set [4], 15%. At Adenosine receptor A2a, the Ki is 1300 nM.
Take `COc1ccc(CCNC(=N)Nc2nc(C)cc(C)n2)cc1`: the Activity in data set [2] worked out at 10%; in data set [4], 9%. Also, at Adenosine receptor A2a, the Ki came to 900 nM.
As for `N=C(NCCc1c[nH]c2ccccc12)Nc1ncccn1`, the Activity stood at 4% in data set [2] and 8% in data set [4].
As to `Cc1cccc(O[C@H](C)C(=O)Nc2nnc(-c3ccccc3)[nH]2)c1`, the Activity entry in data set [3] was “Not Active”.
Consider `Cc1cccc(Nc2nc3c([nH]2)c(=O)n(C)c(=O)n3C)c1`, for which the values for the Activity in data set [2] and in data set [4] were 6% and 17%, respectively. Besides, the Ki on Adenosine receptor A2a is 1200 nM.
For `Cc1cc(C)nc(NC(=N)NCCc2ccsc2)n1`, the Activity stood at 3% in data set [2] and 21% in data set [4].
For the compound `COc1ccc2c(CCNC(=N)Nc3nc(C)cc(C)n3)c[nH]c2c1`, the Activity in data set [2] was 5%; in data set [4], 20%. In addition, the Ki at Adenosine receptor A2a was found to be 600 nM.
For `NC(=NCCc1c[nH]c2ccccc12)Nc1ncccn1`, on Adenosine receptor A2a, the Ki is 5900 nM.
`Cc1cc(C)nc(NC(=N)NCCc2c[nH]c3ccc(F)cc23)n1`: in data set [1], the result was Active. For the same compound, the inhibition result in data set [5] was “inactive”. For the same compound, the Ratio Ki in the data set listed under Homo sapiens [6] and in the data set listed under Homo sapiens [7] was 50 each time. The values for the Activity in data set [2] and in data set [4] were 25% and 18%, respectively.
Turning to `CNc1ccccc1C(=O)/N=C(\N)Nc1nc(C)c2ccccc2n1`, the Activity was found to be 15% in data set [2] and 8% in data set [4]. The Ki on Adenosine receptor A2a was determined as 8800 nM.
On to `Cc1cccc(O[C@H](C)C(=O)Nc2nc(-c3ccccc3)n[nH]2)c1`, for which the outcome in data set [1] was inactive. For the same compound, the inhibition entry in data set [5] is “inactive”.
On to `Cc1cc(C)nc(NC(N)=NCCc2c[nH]c3ccc(F)cc23)n1`, for which, on Adenosine receptor A2a, the Ki is 200 nM. The outcome in data set [3] was Active.
As for `Cc1cc(C)nc(NC(N)=NCCc2ccsc2)n1`, the Ki at Adenosine receptor A2a was 400 nM.
Regarding `COc1ccc(-c2cc(=O)[nH]c(Nc3ccccc3)n2)cc1OC`, the Activity in data set [2] is 4%; in data set [4], 37%. Further, the Ki at Adenosine receptor A2a came out at 3600 nM.
In the case of `COc1ccc2c(c1)oc1c(-c3ccncc3)c(C#N)c(N)c(C#N)c12`, the outcome in data set [1] was inactive. For the same compound, the results for the Activity in data set [2], in data set [3] and in data set [4] were 5%, “Not Active” and 28%, respectively. On Adenosine receptor A2a, the Ki is 2700 nM.
`Cc1cc(C)nc(NC(=N)NCCc2c[nH]c3ccccc23)n1`: the Activity was determined as 19% in data set [2] and 16% in data set [4]. Further, on Adenosine receptor A2a, the Ki came to 400 nM.
